In the library only some 4.6% were active in any assay of this set; here they are far more common.
OX1R antag-1: antagonists of human orexin 1 receptor (OX1R); inhibition, % at 6.6 µM; actives 1.8% (n = 330,000); OX1R-expressing cells, FRET antagonist read-out; O43613; in the data active = inhibition mostly above about 38%, no sharp cut-off; inactive = mostly below about 40%
OX1R antag-2: blocks the human orexin 1 receptor | O43613 | CHO/OX1R cells, Fluo-8 calcium fluorescence, orexin A | inhibition, % at 5 µM | actives 0.43% (n = 330,000) | AID 434989;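 active = inhibition above its plate's threshold, mean inhibition of all tested compounds on the plate plus 3 SD, cut at about 37% in these data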
TAAR1 antag: antagonists of human TAAR1; Q96RJ0; AID 624466; inhibition, % at 3 µM; actives 1.5% (n = 360,000); CHO RD-HGA16 TAAR1, Fluo-8 calcium fluorescence, antagonist;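 active = inhibition above a per-plate cutoff, the mean inhibition of test compounds on that plate plus 3 SD, cut at about 49% in these data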
Target sequence (Q96RJ0 whole entry, looked up): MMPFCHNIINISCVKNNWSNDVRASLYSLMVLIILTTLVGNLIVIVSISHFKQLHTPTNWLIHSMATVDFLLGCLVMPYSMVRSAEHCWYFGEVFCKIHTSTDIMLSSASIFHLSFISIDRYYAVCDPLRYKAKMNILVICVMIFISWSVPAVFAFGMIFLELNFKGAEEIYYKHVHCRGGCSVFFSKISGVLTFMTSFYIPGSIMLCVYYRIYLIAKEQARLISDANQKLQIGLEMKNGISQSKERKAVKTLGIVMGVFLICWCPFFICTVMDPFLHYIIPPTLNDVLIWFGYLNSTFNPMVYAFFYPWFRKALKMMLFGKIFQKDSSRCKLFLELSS
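Test system: RD-HGA16 CHO cells with stable hTAAR1 and Gα16 / Probe or stimulus: EC80 β-phenethylamine stimulus / Times: seeding 17-24 h prior, 75-min 37 °C, 30-min RT dye loading / Detection: Fluo-8 calcium-sensitive fluorescence / Read-out basis: % inhibition scaled between DMSO and EC80 PEA controls / Repeats: singlicate, one well per test compound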
GPR7 antagonist: antagonists of human GPR7 (neuropeptides B/W receptor 1) | inhibition, % at 4.4 µM | actives 1.1% (n = 290,000) | GPR7-expressing cells, fluorescence antagonist assay; in the data active = inhibition above about 16%, passing the limit was not always enough;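 also: cells stimulated with the agonist NPW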
Target sequence (P48145 whole entry, looked up): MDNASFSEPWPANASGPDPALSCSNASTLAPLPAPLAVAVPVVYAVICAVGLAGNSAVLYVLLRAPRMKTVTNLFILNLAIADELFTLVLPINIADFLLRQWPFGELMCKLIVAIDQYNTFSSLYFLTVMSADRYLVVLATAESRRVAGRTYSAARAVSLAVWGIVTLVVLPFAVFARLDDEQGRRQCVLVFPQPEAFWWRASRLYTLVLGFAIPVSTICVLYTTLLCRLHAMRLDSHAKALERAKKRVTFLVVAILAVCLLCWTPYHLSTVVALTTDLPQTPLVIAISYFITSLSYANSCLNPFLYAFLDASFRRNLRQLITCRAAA
CHO parental Ca: counter-screen: ATP calcium response change in parental CHO cells; parental CHO-K1, ATP-induced calcium, Fluo-8 fluorescence; inhibition, % at 5.6 µM; actives 0.63% (n = 330,000);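 active = inhibition above that plate's mean sample inhibition plus 3 SD, cut at about 26% in these data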
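Material: parental CHO cells / Compound: single nominal dose of 5.6 µM per compound / Signal: Fluo-8 fluorescence / Replicates: singlicate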
TAAR1 ag: human TAAR1 agonism; Q96RJ0; CHO RD-HGA16 TAAR1, Fluo-8 calcium fluorescence; vehicle wells 0%, saturating PEA agonist 100%; activation, % at 3 µM; actives 0.99% (n = 360,000);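 active = activation above the mean activation of all test compounds in the run plus 3 SD, cut at about 38% in these data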
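test system = CHO RD-HGA16 cells carrying human TAAR1 plus Gα16 | schedule = 17-24 h seeding, 75 min 37 °C dye, 30 min RT | compound dosing = 3 µM single concentration | control set = DMSO and PEA EC100 | replicates = n 1 | signal = Fluo-8 fluorescence, 5 s baseline then 140 s kinetic read | measure = percent activation vs PEA EC100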
GPR7 antag conf: human GPR7 antagonism, confirmation assay; shares compounds with GPR7 antagonist; GPR7-expressing cells, calcium fluorescence antagonist mode; inhibition, % at 4.4 µM; actives 52% (n = 2,400); in the data active = inhibition above about 24%;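 also: stimulated with the GPR7 agonist NPW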
MCHR1 antag: antagonizes human MCHR1, a GPR7 antagonist counter-screen; shares compounds with GPR7 antagonist; MCHR1-expressing cells, fluorescence antagonist assay; inhibition, % at 4.4 µM; actives 62% (n = 2,400); AID 2148; in the data active = inhibition above about 22%
Each line names hits and unclear results; the compound was inactive in the other large screens (follow-up assays come after a bar, where shown).

CN(C)c1cccc(C(=O)NCc2ccc3c(c2)OCO3)c1	GPR7 antagonist 36 | GPR7 antag conf inactive | MCHR1 antag inactive
CCn1c(=O)c2cc(C(=O)Nc3ccc(OC)cc3OC)sc2c2ccccc21	none
CC1Sc2ccc(S(=O)(=O)N3CCC(C(=O)Nc4ccc(Cl)cc4)CC3)cc2NC1=O (centres undefined)	GPR7 antagonist 60.7, CHO parental Ca 53.7 | GPR7 antag conf 68.1 | MCHR1 antag 70.0
COC(=O)[C@]12C[C@H](CC(=O)NCC34CC5CC(CC(C5)C3)C4)C(=O)N(CCC3=CCCCC3)C1=C[C@H](COCc1ccccc1)O[C@@H]2C	none (no result: OX1R antag-1, OX1R antag-2, GPR7 antagonist, CHO parental Ca)
O=[N+]([O-])c1nccn1CC(O)CCN1CCOCC1 (centres undefined)	none (no result: OX1R antag-1, OX1R antag-2, GPR7 antagonist, CHO parental Ca)
O=C(CN1C(=O)S/C(=C/c2ccncc2)C1=O)N1CCOCC1	none
O=C(Nc1cccc(CNCCc2c[nH]c3ccccc23)c1)c1ccccc1Cl	GPR7 antagonist 46.5, TAAR1 ag 49.4 | GPR7 antag conf 54.4 | MCHR1 antag 51.2
COc1ccc(S(=O)(=O)N2CCCCCC2)cc1C(=O)N(C)CC(=O)Nc1cc(C)ccc1C	GPR7 antagonist 29.9 (no result: OX1R antag-1, OX1R antag-2, CHO parental Ca) | GPR7 antag conf inactive | MCHR1 antag inactive
O=S(=O)(c1ccc(Br)cc1)N1CCN=C1SCc1cccc(F)c1	none
CCCCn1c(=N)n(CC(O)COc2cccc(C)c2)c2ccccc21 (centres undefined)	GPR7 antagonist 33.4 | GPR7 antag conf 36.7 | MCHR1 antag 45.5
COc1cc(NC(=O)COc2cc(O)c3c(c2)OC(C)(C)CC3=O)cc(OC)c1OC	OX1R antag-1 70.9, TAAR1 antag 70.1, GPR7 antagonist 34.5, CHO parental Ca 82.4 | GPR7 antag conf 50.8 | MCHR1 antag 78.9
CC1CCCC(NC(=O)C2c3ccccc3C(=O)N2Cc2cccs2)C1C (centres undefined)	GPR7 antagonist 39.7 | GPR7 antag conf 27.8 | MCHR1 antag 24.1
COc1cc(CNc2ccccc2Oc2cc(=O)n(C)c(=O)n2C)cc(OC)c1OC	GPR7 antagonist 37.0 | GPR7 antag conf 24.9 | MCHR1 antag 24.4
O=C(NCCc1c[nH]c2ccccc12)/C(=C\c1cccnc1)NC(=O)c1ccco1	none
COCCN1C(=O)CN(S(C)(=O)=O)CC1(C)C(=O)NCc1ccccc1 (centres undefined)	none (no result: OX1R antag-1, OX1R antag-2, GPR7 antagonist, CHO parental Ca)
CCC1Oc2ccc(C)cc2N(CC(=O)NC2CCCCC2)C1=O (centres undefined)	GPR7 antagonist 32 | GPR7 antag conf inactive | MCHR1 antag inactive
O=C(CSc1cn(CCNC(=O)c2ccccc2F)c2ccccc12)NCC1CCCO1 (centres undefined)	none
Cc1ccc(C)c(N2CCN(C(=O)C3CCN(S(=O)(=O)c4c(C)noc4C)CC3)CC2)c1	GPR7 antagonist 32.2 | GPR7 antag conf inactive | MCHR1 antag 47.4
Cc1c(NS(=O)(=O)c2ccc3[nH]c(=O)[nH]c3c2)c(=O)n(-c2ccccc2)n1C	none
CN(C)c1ccc(-c2nnn(CC(=O)NCc3ccc4c(c3)OCO4)n2)cc1	GPR7 antagonist 24 | GPR7 antag conf inactive | MCHR1 antag inactive
COC(=O)Nc1nnc(/C=C/c2ccc(OC)cc2)s1	GPR7 antagonist 24 | GPR7 antag conf inactive | MCHR1 antag inactive
Cn1c(=O)c2c(nc(N3CCCCCC3)n2CC(O)COc2ccccc2)n(C)c1=O (centres undefined)	none
CCS(=O)(=O)N1CCN(c2ccc([N+](=O)[O-])c(NCC3CCCO3)c2)CC1 (centres undefined)	none
CS(=O)(=O)N(Cc1ccccc1)c1ccc(C(=O)N2CCN(c3cccc(Cl)c3)CC2)cc1	GPR7 antagonist 23.9 (no result: TAAR1 antag, TAAR1 ag) | GPR7 antag conf 36.4 | MCHR1 antag 70.0
COc1ccc(NC(=O)CCCc2ccccc2)cc1OC	none
O=C1c2ccc3c4c(ccc(c24)C(=O)N1CCCCO)C(=O)N(CCCCO)C3=O	none (no result: OX1R antag-1, OX1R antag-2, CHO parental Ca)
O=C(NN=C1CCCC1)c1ccccc1OCCOc1ccccc1	GPR7 antagonist 22.1 | GPR7 antag conf inactive | MCHR1 antag 27.4
COc1ccc(N2C(=O)c3n[nH]c(C(C)C)c3C2c2ccc(F)cc2)cc1 (centres undefined)	none (no result: OX1R antag-1, OX1R antag-2, GPR7 antagonist, CHO parental Ca)
Cn1cc(C(=O)c2cccc(Cl)c2)cc1/C=N\O	GPR7 antagonist 22.0 | GPR7 antag conf inactive | MCHR1 antag inactive
COC(=O)Nc1nc2c(C)cccc2s1	none
Cc1nn(Cc2ccc(F)cc2)c(C)c1NC(=O)c1cnn2c1NC(c1ccccc1)CC2C(F)(F)F (centres undefined)	GPR7 antagonist 23.5 (no result: TAAR1 antag, TAAR1 ag) | GPR7 antag conf inactive | MCHR1 antag inactive
CCC[C@@H](CN[C@@H](CNC)[C@H](C)CC)NCC1CCC(C(C)(C)C)CC1 (some centres undefined)	GPR7 antagonist 47.4 | GPR7 antag conf 51.0 | MCHR1 antag 64.2
O=C(NCc1ccccn1)[C@@H]1CCCN1C(=O)[C@@H]1CCCN1C(=O)c1c(F)cccc1F	none (no result: OX1R antag-1, OX1R antag-2, GPR7 antagonist, CHO parental Ca)
N/C(=N\OC(=O)c1ccc2ccccc2c1)c1cccc([N+](=O)[O-])c1	none
O=C(Nc1ccccc1)Nc1ncc([N+](=O)[O-])s1	GPR7 antagonist 23.3 (no result: OX1R antag-1, OX1R antag-2, CHO parental Ca) | GPR7 antag conf inactive | MCHR1 antag 52.8
Cc1ccc(C(=O)NC2CCCc3ccccc32)cc1[N+](=O)[O-] (centres undefined)	GPR7 antagonist 34.4 | GPR7 antag conf 24.6 | MCHR1 antag 55.1
CCOC(=O)COc1ccc2c3c(c(=O)oc2c1)CCCC3	none
CCOCC(=O)Nc1c(C(=O)Nc2ccccc2OC)oc2ccccc12	none
O=C(O)CNC(=O)CC1S/C(=N/N=C2/NC(=O)CS2)NC1=O (centres undefined)	none
CCc1cc2c(NCc3ccccc3)nc(C)nc2s1	GPR7 antagonist 22.6 | GPR7 antag conf inactive | MCHR1 antag 38.0
O=C(Nc1ccc(S(=O)(=O)Nc2ncccn2)cc1)c1ccccc1NS(=O)(=O)c1ccc(F)cc1	none
COc1ccc(S(=O)(=O)N2CCN=C2SCc2cccc(F)c2)cc1	GPR7 antagonist 26.9 | GPR7 antag conf 27.2 | MCHR1 antag 46.0
O=C(C(=O)N1CCN(S(=O)(=O)c2ccc(C(F)(F)F)cc2)CC1)c1cccc(C(F)(F)F)c1	none (no result: OX1R antag-1, OX1R antag-2, GPR7 antagonist, CHO parental Ca)
CS(=O)(=O)N(CC(=O)N1CCN(Cc2ccc3c(c2)OCO3)CC1)Cc1ccc(Cl)cc1	GPR7 antagonist 24.8 | GPR7 antag conf 38.4 | MCHR1 antag 55.9
CSc1cccc(NC(=O)Nc2nc3c(C)cccc3s2)c1	none | GPR7 antag conf 33.1 | MCHR1 antag 76.0
Cc1nnc(C)n1N1C(=O)c2cccc3cccc(c23)C1=O	none
